Assay results reported in ChEMBL document CHEMBL4052594, “Discovery of Pyrrolidine-Containing GPR40 Agonists: Stereochemistry Effects a Change in Binding Mode” (J Med Chem, 2017).
Calls of active or inactive are those of the source. No cut-off for these calls is given here.

Legend:
[1] = target: Free fatty acid receptor 1 (Mus musculus) (UniProt Q76JU9); assay: Intrinsic activity at mouse GPR40 expressed in CHO-A12 cells assessed as increase in intracellular calcium flux at 8.3 uM measured for 100 secs by FLIPR assay […]; assay type: functional, cell-based
Free fatty acid receptor 1 (Mus musculus), sequence (Q76JU9 whole entry): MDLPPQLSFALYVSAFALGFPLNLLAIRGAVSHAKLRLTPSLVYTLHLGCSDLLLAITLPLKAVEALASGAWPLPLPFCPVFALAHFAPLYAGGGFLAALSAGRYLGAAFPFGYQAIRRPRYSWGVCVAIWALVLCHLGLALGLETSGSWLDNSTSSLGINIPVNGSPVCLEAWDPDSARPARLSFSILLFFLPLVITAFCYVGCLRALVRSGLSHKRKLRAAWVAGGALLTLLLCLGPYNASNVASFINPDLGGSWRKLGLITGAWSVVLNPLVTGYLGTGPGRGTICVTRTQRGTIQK

[2] = target: T1, Free fatty acid receptor 1 (Mus musculus, UniProt Q76JU9); assay: Agonist activity at GPR40 in mouse STC1 cells assessed as induction of GLP-1 secretion measured after 1 hr by HTRF assay; assay type: cell-based
T1 sequence (Q76JU9 whole entry): as above

[3] = target: T2, Free fatty acid receptor 1 (Homo sapiens, UniProt O14842); assay: Potentiation of DHA-induced agonist activity at human GPR40 inducibly expressed in HEK293 cells assessed as increase in intracellular calcium flux at 3 nM measured for 100 secs by FLIPR assay; assay type: functional, cell-based
T2 sequence (O14842 whole entry): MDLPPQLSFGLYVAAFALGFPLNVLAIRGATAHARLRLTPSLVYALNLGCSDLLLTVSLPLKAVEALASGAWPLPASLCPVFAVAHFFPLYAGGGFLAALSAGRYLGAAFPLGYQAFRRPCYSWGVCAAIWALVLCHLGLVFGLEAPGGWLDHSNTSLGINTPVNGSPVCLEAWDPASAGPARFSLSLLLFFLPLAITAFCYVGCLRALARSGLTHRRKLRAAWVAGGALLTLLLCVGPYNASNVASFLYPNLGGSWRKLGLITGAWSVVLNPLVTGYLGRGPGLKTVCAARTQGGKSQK
Method in brief: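 Ca2+ FLIPR concentration-response to DHA in inducible hGPR40 cells, alone or with fixed added test compound (3 nM or 10 nM); curve shift assessed.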

[4] = tested on: Rattus norvegicus; assay: Toxicity in rat assessed as effect on mean arterial blood pressure at 80 mg/kg administered as single dose; assay type: organism-based; details: in vivo
Method in brief: (§1)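 Male rats fitted with telemetry received a single 80 mg/kg dose. Heart rate and blood pressure recorded by telemetry; locomotor activity monitored.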

[5] = Volume of distribution at steady state in CD-1 mouse at 0.2 mg/kg, iv by LC-MS/MS analysis; assay type: ADME, organism-based; details: in vivo, read-out: Vdss
[6] = target: Cytochrome P450 3A4 (Homo sapiens, UniProt P08684); assay: Inhibition of CYP3A4 (unknown origin); assay type: ADME
Cytochrome P450 3A4, sequence (P08684 whole entry): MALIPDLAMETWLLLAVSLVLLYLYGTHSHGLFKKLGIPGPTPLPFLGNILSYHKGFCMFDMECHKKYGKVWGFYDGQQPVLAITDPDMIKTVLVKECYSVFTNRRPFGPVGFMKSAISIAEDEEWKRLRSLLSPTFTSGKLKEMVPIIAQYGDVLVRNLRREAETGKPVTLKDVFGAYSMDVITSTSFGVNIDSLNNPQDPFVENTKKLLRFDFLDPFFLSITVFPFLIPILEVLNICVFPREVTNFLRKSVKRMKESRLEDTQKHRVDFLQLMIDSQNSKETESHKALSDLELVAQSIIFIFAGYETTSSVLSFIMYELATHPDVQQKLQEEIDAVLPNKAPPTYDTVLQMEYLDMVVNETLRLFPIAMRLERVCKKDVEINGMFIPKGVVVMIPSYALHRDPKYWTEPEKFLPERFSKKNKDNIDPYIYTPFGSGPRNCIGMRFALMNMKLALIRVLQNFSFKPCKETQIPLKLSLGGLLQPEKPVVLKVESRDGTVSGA

[7] = Oral bioavailability in C57BL6 mouse at 0.5 mg/kg; assay type: ADME, organism-based; details: in vivo
[8] = target: T2, Free fatty acid receptor 1; assay: Intrinsic activity at human GPR40 transfected in HEK293 cells assessed as induction of cAMP accumulation at 16.7 uM incubated for 30 to 45 mins by HTRF assay relative to […]; assay type: functional, cell-based
[9] = tested on: Rattus norvegicus; assay: Toxicity in rat assessed as induction of hyperactivity at 80 mg/kg administered as single dose; assay type: organism-based; details: in vivo; method in brief: as §1
[10] = Half life in cynomolgus monkey liver microsomes; assay type: ADME, Macaca fascicularis, microsome
[11] = Clearance in CD-1 mouse at 0.2 mg/kg, iv by LC-MS/MS analysis; assay type: ADME, organism-based; details: in vivo
[12] = target: T3, Peroxisome proliferator-activated receptor gamma (Homo sapiens, UniProt P37231); assay: Binding affinity to PPARgamma (unknown origin); assay type: ADME
T3 sequence (P37231 whole entry): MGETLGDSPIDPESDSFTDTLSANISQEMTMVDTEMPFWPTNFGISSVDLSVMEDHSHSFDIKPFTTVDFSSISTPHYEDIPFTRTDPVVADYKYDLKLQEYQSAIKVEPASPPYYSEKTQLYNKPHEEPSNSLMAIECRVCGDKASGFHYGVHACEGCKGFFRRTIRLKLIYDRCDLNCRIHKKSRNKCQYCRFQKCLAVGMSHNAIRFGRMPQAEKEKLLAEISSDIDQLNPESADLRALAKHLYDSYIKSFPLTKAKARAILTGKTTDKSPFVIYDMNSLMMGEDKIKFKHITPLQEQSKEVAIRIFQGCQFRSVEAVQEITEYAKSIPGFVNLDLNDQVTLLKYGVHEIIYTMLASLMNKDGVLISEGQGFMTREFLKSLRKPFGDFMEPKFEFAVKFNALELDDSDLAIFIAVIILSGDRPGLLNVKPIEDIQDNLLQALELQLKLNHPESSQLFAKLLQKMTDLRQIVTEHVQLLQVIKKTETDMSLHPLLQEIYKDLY

[13] = target: T1, Free fatty acid receptor 1; assay: Agonist activity at mouse GPR40 expressed in CHO-A12 cells assessed as increase in intracellular calcium flux measured for 100 secs by FLIPR assay; assay type: functional, cell-based
[14] = Half life in human liver microsomes; assay type: ADME, microsome
[15] = target: Free fatty acid receptor 1 (Mus musculus) (UniProt Q76JU9); assay: Agonist activity at GPR40 in C57BL/6J mouse primary pancreatic islets assessed as increase in glucose-stimulated insulin secretion after 1 hr by ELISA
Method in brief: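 Primary islets isolated from mice; insulin secretion measured across 0.016-2.0 µM compound to assess glucose-stimulated insulin secretion.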

[16] = target: T3, Peroxisome proliferator-activated receptor gamma; assay: Transactivation of human Gal4 fused PPARgamma-LBD expressed in HEK293 cells after 18 hrs by luciferase reporter gene assay; assay type: cell-based
Method in brief: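 Gal4 gene reporter transactivation assay for PPARγ; EC50 and Ymax reported.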

[17] = target: T2, Free fatty acid receptor 1; assay: Agonist activity at human GPR40 transfected in HEK293 cells assessed as induction of cAMP accumulation incubated for 30 to 45 mins by HTRF assay; assay type: functional, cell-based
[18] = Fraction unbound in human plasma; assay type: ADME, cell-free
[19] = Terminal half life in CD-1 mouse at 0.2 mg/kg, iv by LC-MS/MS analysis; assay type: ADME, organism-based; details: in vivo, read-out: beta t1/2 (converted)
[20] = tested on: Mus musculus; assay: Antidiabetic activity in C57BL/6J mouse assessed as change in plasma glucose AUC (0 to 120 mins) at 1 mg/kg, po administered 1 hr prior to glucose challenge by oral glucose tolerance test; assay type: functional
Method in brief: (§2)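 C57BL/6J mice dosed orally at 0.3 or 1 mg/kg 1 h before an oral glucose bolus. Plasma glucose sampled at -60, -20, 0, 20, 40, 60 and 120 min; glucose AUC0-120 expressed relative to vehicle.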

[21] = tested on: Rattus norvegicus; assay: Toxicity in rat assessed as effect on heart rate at 80 mg/kg administered as single dose; assay type: organism-based; details: in vivo; method in brief: as §1
[22] = target: T2, Free fatty acid receptor 1; assay: Agonist activity at human GPR40 expressed in CHO-A12 cells assessed as increase in intracellular calcium flux measured for 100 secs by FLIPR assay; assay type: functional, cell-based
[23] = target: T4, Peroxisome proliferator-activated receptor gamma (Mus musculus, UniProt P37238); assay: Agonist activity at PPARgamma in mouse 3T3L1 cells assessed as increase in insulin induced adipocyte differentiation by measuring free glycerol levels at 3 uM; assay type: cell-based
T4 sequence (P37238 whole entry): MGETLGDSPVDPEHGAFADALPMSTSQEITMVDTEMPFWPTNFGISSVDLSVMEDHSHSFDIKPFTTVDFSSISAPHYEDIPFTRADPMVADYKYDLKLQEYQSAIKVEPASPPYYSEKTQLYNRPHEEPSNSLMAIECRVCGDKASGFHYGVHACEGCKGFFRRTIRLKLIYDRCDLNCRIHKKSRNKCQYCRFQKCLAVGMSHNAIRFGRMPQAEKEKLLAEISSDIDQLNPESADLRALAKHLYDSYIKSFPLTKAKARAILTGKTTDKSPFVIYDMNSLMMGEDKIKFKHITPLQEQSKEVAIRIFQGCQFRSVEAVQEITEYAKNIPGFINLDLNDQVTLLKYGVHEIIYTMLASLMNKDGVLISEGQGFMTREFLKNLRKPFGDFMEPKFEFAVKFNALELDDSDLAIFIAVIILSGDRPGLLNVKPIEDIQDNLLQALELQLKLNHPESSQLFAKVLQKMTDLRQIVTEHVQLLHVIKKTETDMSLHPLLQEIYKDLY
Method in brief: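 3T3L1 cells incubated with compound at 3 µM; free glycerol levels measured as a marker of PPARγ-mediated adipocyte differentiation.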

[24] = Fraction unbound in mouse plasma; assay type: ADME, cell-free
[25] = Half life in mouse liver microsomes; assay type: ADME, microsome
[26] = tested on: Mus musculus; assay: Decrease in blood glucose level in C57BL/6J mouse at 0.3 mg/kg, po administered 1 hr prior to glucose challenge measured up to 120 mins by oral glucose tolerance test; assay type: functional, organism-based; method in brief: as §2
[27] = target: T5, PPARgamma (Homo sapiens, UniProt P37231); assay: Transactivation of human Gal4 fused PPARgamma-LBD expressed in HEK293 cells at 4.8 uM after 18 hrs by luciferase reporter gene assay relative to […]; assay type: cell-based; details: HEK293 cells expressing Gal4-fused human PPARgamma-LBD
T5 sequence (P37231 whole entry): T3 sequence (P37231 whole entry)

Intrinsic activity [1]: 210% | EC50 [2]: 330 nM | Activity [3]: Active | Vd [5]: 0.1 L/kg | IC50 [6]: 1700 nM | bioavailability [7]: 83% | Intrinsic activity [8]: 140% | half-life [10]: > 2 h | clearance [11]: 0.2 mL/min/kg | EC50 [13]: 54 nM | half-life [14]: > 2 h | Activity [15]: Dose-dependent effect | EC50 [16]: 4400 nM | EC50 [17]: 210 nM | fraction unbound [18]: 0.001 | half-life [19]: 7 h | EC50 [22]: 110 nM | fraction unbound [24]: 0.011 | half-life [25]: > 2 h
Structure (SMILES): COc1ccc(F)c(-c2ccc(Cc3ccc(N4C[C@H](C(F)(F)F)C[C@@H]4CC(=O)O)cc3)c(C)c2)c1
Activity [4]: Non-Toxic | Activity [9]: Toxic | Activity [12]: 1.6 µM | Activity [20]: 39% | Activity [21]: Non-Toxic | Activity [23]: Active | Activity [26]: inactive | Emax at 18 h, 4.8 µM [27]: 40%
